Activity calls are given as the source filed them. The calls are words filed in the database; no cut-off is given here.
How the values were obtained:
L1210 = assay: Cytostatic activity against mouse L1210 cells after 48 hrs by MTT assay; format: functional, cell-based; details: L1210, 48 h
[1] = Cytostatic activity against human Molt4/C8 cells after 72 hrs by MTT assay; format: functional, cell-based; details: MOLT-4, 72 h
CCRF-CEM = assay: Cytostatic activity against human CEM cells after 72 hrs by MTT assay; format: functional, cell-based
HeLa = assay: Cytostatic activity against human HeLa cells after 72 hrs by MTT assay; format: functional, cell-based
Procedure, shortened: (§1)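 Monolayer cells were grown in DMEM with 10% FBS, 2 mM L-glutamine, penicillin and streptomycin at 37 °C under 5% CO2. They were seeded on day 0 at 1 × 10⁴ to 3 × 10⁴ cells/ml and exposed to five 10-fold dilutions (10⁻⁸ to 10⁻⁴ M) for 72 h, with a solvent control. Read-out was MTT. Quadruplicates in three experiments (WI 38: one experiment). IC50 by linear regression of percentage-of-growth.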

MIA PaCa-2 = assay: Cytostatic activity against human MIAPaCa2 cells after 72 hrs by MTT assay; format: functional, cell-based; details: MIA PaCa-2, 72 h; procedure, shortened: as §1
SW-620 = assay: Cytostatic activity against human SW620 cells after 72 hrs by MTT assay; format: functional, cell-based; details: SW-620, 72 h; procedure, shortened: as §1
MCF7 = assay: Cytostatic activity against human MCF7 cells after 72 hrs by MTT assay; format: functional, cell-based; details: MCF7, 72 h; procedure, shortened: as §1
NCI-H460 = assay: Cytostatic activity against human H460 cells after 72 hrs by MTT assay; format: functional, cell-based; details: NCI-H460, 72 h; procedure, shortened: as §1
[2] = tested on: Human immunodeficiency virus 1; assay: Antiviral activity against HIV1 3B infected in human CEM cells assessed as inhibition of virus-induced cytopathicity; format: functional, organism-based; details: CCRF-CEM
[3] = tested on: Human immunodeficiency virus 2; assay: Antiviral activity against HIV2 ROD infected in human CEM cells assessed as inhibition of virus-induced cytopathicity; format: functional, organism-based; details: CCRF-CEM
Human alphaherpesvirus 1 = assay: Antiviral activity against Herpes simplex virus 1 infected in HEL cells assessed as inhibition of virus-induced cytopathicity; format: functional, organism-based
Human alphaherpesvirus 2 = assay: Antiviral activity against Herpes simplex virus 2 infected in HEL cells assessed as inhibition of virus-induced cytopathicity; format: functional, organism-based
Vaccinia virus = assay: Antiviral activity against Vaccinia virus infected in HEL cells assessed as inhibition of virus-induced cytopathicity; format: functional, organism-based; details: Orthopoxvirus vaccinia
Procedure, shortened: (§2)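 Cell cultures were exposed for 2 h to 100 CCID50 of virus, and residual virus was then removed. Infected cells were further incubated with medium containing varying compound concentrations for 3 days at 37 °C. Virus-induced cytopathogenicity was scored microscopically. EC50 is the concentration giving a 50% reduction of cytopathogenicity.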

Human alphaherpesvirus 3 = assay: Antiviral activity against Varicella-Zoster virus infected in HEL cells assessed as inhibition of virus-induced cytopathicity; format: functional, organism-based
Cytomegalovirus = assay: Antiviral activity against Cytomegalovirus infected in HEL cells assessed as inhibition of virus-induced cytopathicity; format: functional, organism-based
Procedure, shortened: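 Confluent HEL fibroblasts were infected with CMV strains Davis and AD-169 at 100 PFU per well for 2 h, then virus was removed. Graded concentrations were added in duplicate and cultures kept 7 days at 37 °C. Cytopathogenicity was scored microscopically after ethanol fixation and Giemsa staining. EC50 is the 50% reduction.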

[4] = tested on: Vesicular stomatitis virus; assay: Antiviral activity against Vesicular stomatitis virus infected in HEL cells assessed as inhibition of virus-induced cytopathicity; format: functional, organism-based; procedure, shortened: as §2
Human respirovirus 3 = assay: Antiviral activity against Parainfluenza-3 virus infected in african green monkey Vero cells assessed as inhibition of virus-induced cytopathicity; format: functional, organism-based
Procedure, shortened: (§3)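 Cells were infected with 100 CCID50 of virus for 2 h, then residual virus was removed. Medium with graded compound concentrations was added and cultures were kept 3 days at 37 °C. Cytopathogenicity was scored microscopically. EC50 is the concentration reducing virus-induced cytopathogenicity by 50%.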

[5] = tested on: Mammalian orthoreovirus 1; assay: Antiviral activity against Reovirus 1 infected in african green monkey Vero cells assessed as inhibition of virus-induced cytopathicity; format: functional, organism-based; procedure, shortened: as §3
Sindbis virus = assay: Antiviral activity against Sindbis virus infected in african green monkey Vero cells assessed as inhibition of virus-induced cytopathicity; format: functional, organism-based; procedure, shortened: as §3
Coxsackievirus B4 [6] = assay: Antiviral activity against Coxsackievirus B4 infected in african green monkey Vero cells assessed as inhibition of virus-induced cytopathicity; format: functional, organism-based; procedure, shortened: as §3
Punta Toro virus = assay: Antiviral activity against Punta Toro virus infected in african green monkey Vero cells assessed as inhibition of virus-induced cytopathicity; format: functional, organism-based; procedure, shortened: as §3
[7] = tested on: Respiratory syncytial virus; assay: Antiviral activity against Respiratory syncytial virus infected in human HeLa cells assessed as inhibition of virus-induced cytopathicity; format: functional, organism-based; procedure, shortened: as §3
[8] = tested on: Vesicular stomatitis virus; assay: Antiviral activity against Vesicular stomatitis virus infected in human HeLa cells assessed as inhibition of virus-induced cytopathicity; format: functional, organism-based; procedure, shortened: as §2
Coxsackievirus B4 [9] = assay: Antiviral activity against Coxsackievirus B4 infected in human HeLa cells assessed as inhibition of virus-induced cytopathicity; format: functional, organism-based; procedure, shortened: as §3
[10] = Cytostatic activity against human WI38 cells after 72 hrs by MTT assay; format: ADME, cell-based; details: WI-38, 72 h; procedure, shortened: as §1

Row | Structure (SMILES) | IC50 (L1210) [µM] | IC50 [1] [µM] | IC50 (CCRF-CEM) [µM] | IC50 (HeLa) [µM] | IC50 (MIA PaCa-2) [µM] | IC50 (SW-620) [µM] | IC50 (MCF7) [µM] | IC50 (NCI-H460) [µM] | Activity [2] | Activity [3] | Activity (Human alphaherpesvirus 1) | Activity (Human alphaherpesvirus 2) | Activity (Vaccinia virus) | Activity (Human alphaherpesvirus 3) | Activity (Cytomegalovirus) | Activity [4] | Activity (Human respirovirus 3) | Activity [5] | Activity (Sindbis virus) | Activity (Coxsackievirus B4 [6]) | further results
1 | O=C(Cc1ccccc1Nc1c(Cl)cccc1Cl)NCCCO | 200 | 215 | 212 | 46 | 54 | 36 | 39 | 68 | inactive | inactive | inactive | inactive | inactive | inactive | inactive | inactive | inactive | inactive | inactive | inactive | Activity (Punta Toro virus): inactive; Activity [7]: inactive; Activity [8]: inactive; Activity (Coxsackievirus B4 [9]): inactive
2 | COC(=O)[C@H](C)NP(=O)(OCCCNC(=O)C(C)c1ccc(CC(C)C)cc1)Oc1ccc(Cl)cc1 (stereo not given in full) | 64 | 48 | 90 | 15 | 13 | 21 | 14 | 19 | inactive | inactive | inactive | inactive | inactive | inactive | inactive | inactive | inactive | inactive | inactive | inactive | IC50 [10]: 21 µM; Activity (Punta Toro virus): inactive; Activity [7]: inactive; Activity [8]: inactive; Activity (Coxsackievirus B4 [9]): inactive
3 | CC(C(=O)NCCCO)c1cccc(Oc2ccccc2)c1 (stereo not given) | 230 | 99 | 71 | > 100 | > 100 | > 100 | > 100 | > 100 | inactive | inactive | inactive | inactive | inactive | inactive | inactive | inactive | inactive | inactive | inactive | inactive | Activity (Punta Toro virus): inactive; Activity [7]: inactive; Activity [8]: inactive; Activity (Coxsackievirus B4 [9]): inactive
4 | COC(=O)[C@H](C)NP(=O)(OCCCNC(=O)C(C)c1cccc(Oc2ccccc2)c1)Oc1ccc(Cl)cc1 (stereo not given in full) | 24 | 39 | 38 | 6 | 5 | 7 | 12 | 13 | inactive | inactive | inactive | inactive | inactive | inactive | inactive | inactive | inactive | inactive | inactive | inactive | IC50 [10]: 20 µM; Activity (Punta Toro virus): inactive; Activity [7]: inactive; Activity [8]: inactive; Activity (Coxsackievirus B4 [9]): inactive
5 | CC(C)Cc1ccc(C(C)C(=O)NCCCO)cc1 (stereo not given) | 213 | 93 | 55 | > 100 | ≥ 100 | > 100 | > 100 | > 100 | inactive | inactive | inactive | inactive | inactive | inactive | inactive | inactive | inactive | inactive | inactive | inactive | Activity (Punta Toro virus): inactive; Activity [7]: inactive; Activity [8]: inactive; Activity (Coxsackievirus B4 [9]): inactive
6 | COC(=O)[C@H](C)NP(=O)(OCCCNC(=O)Cc1ccccc1Nc1c(Cl)cccc1Cl)Oc1ccc(Cl)cc1 (stereo not given in full) | 13 | 9.7 | 22 | 16 | 16 | 16 | 9 | 17 | inactive | inactive | inactive | inactive | inactive | inactive | inactive | inactive | inactive | inactive | inactive | inactive | IC50 [10]: 18 µM; Activity (Punta Toro virus): inactive; Activity [7]: inactive; Activity [8]: inactive; Activity (Coxsackievirus B4 [9]): inactive
7 | COC(=O)[C@H](C)NP(=O)(OCCCNC(=O)C(C)c1cccc(C(=O)c2ccccc2)c1)Oc1ccc(Cl)cc1 (stereo not given in full) | 44 | 40 | 40 | 19 | 14 | 17 | 14 | 18 | inactive | inactive | inactive | inactive | inactive | inactive | inactive | inactive | inactive | inactive | inactive | inactive | IC50 [10]: 30 µM; Activity (Punta Toro virus): inactive; Activity [7]: inactive; Activity [8]: inactive; Activity (Coxsackievirus B4 [9]): inactive
8 | COc1ccc2c(c1)c(CC(=O)NCCCO)c(C)n2C(=O)c1ccc(Cl)cc1 | 179 | 113 | 78 | 26 | 44 | 47 | 22 | > 100 | inactive | inactive | inactive | inactive | inactive | inactive | inactive | inactive | inactive | inactive | inactive | inactive | Activity (Punta Toro virus): inactive; Activity [7]: inactive; Activity [8]: inactive; Activity (Coxsackievirus B4 [9]): inactive
9 | CC(C(=O)NCCCO)c1cccc(C(=O)c2ccccc2)c1 (stereo not given) | 273 | 97 | 71 | > 100 | > 100 | > 100 | > 100 | > 100 | inactive | inactive | inactive | inactive | inactive | inactive | inactive | inactive | inactive | inactive | inactive | inactive | Activity (Punta Toro virus): inactive; Activity [7]: inactive; Activity [8]: inactive; Activity (Coxsackievirus B4 [9]): inactive

Source: ChEMBL document CHEMBL1152859, “The novel phosphoramidate derivatives of NSAID 3-hydroxypropylamides: synthesis, cytostatic and antiviral activity evaluations” (Eur J Med Chem, 2009)
